Measurements published in ChEMBL document CHEMBL2177006 (J Med Chem, 2012).

Experiments:
Beta-secretase 1 [1] = biological target: T1, Beta-secretase 1 (Homo sapiens, UniProt P56817); assay: Inhibition of BACE1 in human HEK293 cells expressing APP Swedish mutant assessed as inhibition of amyloid beta (1 to 40) production after overnight incubation by sandwich ELISA; format: cell-based
Beta-secretase 1 [2] = biological target: T1, Beta-secretase 1; assay: Inhibition of human recombinant BACE1 using Glu-Ile-Asp-Leu-Met-Val-Leu-Asp as substrate incubated for 60 mins prior to substrate addition measured after 60 mins by FRET assay
Rattus norvegicus = assay: Antialzheimer activity in Sprague-Dawley rat assessed as reduction in amyloid beta 40 level in CSF at 30 mg/kg, po at 4 hrs by immunoassay relative to control; format: functional; parameters: scale not given: the % may be the effect or the level left
Procedure, shortened: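 At the set time they were euthanized with CO2 for 2 min. CSF was drawn from the cisterna magna with a 30 gauge needle, frozen on dry ice, stored at −80 °C, then assayed for Aβ40 by Meso Scale immunoassay.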

T1 sequence (P56817 whole entry): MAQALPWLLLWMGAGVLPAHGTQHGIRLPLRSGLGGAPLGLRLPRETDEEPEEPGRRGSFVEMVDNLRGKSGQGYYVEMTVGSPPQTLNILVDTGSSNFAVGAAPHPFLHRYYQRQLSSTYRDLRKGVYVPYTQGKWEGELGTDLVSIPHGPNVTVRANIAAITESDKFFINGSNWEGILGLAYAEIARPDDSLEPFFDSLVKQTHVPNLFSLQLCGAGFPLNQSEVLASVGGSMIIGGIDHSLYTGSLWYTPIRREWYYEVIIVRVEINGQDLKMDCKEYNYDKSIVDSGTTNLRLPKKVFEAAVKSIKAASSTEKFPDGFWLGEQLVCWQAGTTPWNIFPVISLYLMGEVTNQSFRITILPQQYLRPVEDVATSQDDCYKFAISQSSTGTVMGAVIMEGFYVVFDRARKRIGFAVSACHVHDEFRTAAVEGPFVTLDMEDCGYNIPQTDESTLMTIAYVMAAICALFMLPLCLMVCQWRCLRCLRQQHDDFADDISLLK

SMILES	IC50 (Beta-secretase 1 [1])	IC50 (Beta-secretase 1 [2])	Activity (Rattus norvegicus)
CC(C)(C)Cc1cnc2c(c1)[C@@H](NC[C@@H](O)[C@H](Cc1ccc3c(c1)OCO3)NC(=O)c1cccnc1)CC1(CCC1)O2	67.6 nM	26.1 nM	–
CC(C)(C)Cc1cnc2c(c1)[C@@H](NC[C@@H](O)[C@H](Cc1ccc3c(c1)OCO3)NC(=O)c1ccc(F)nc1)CC1(CCC1)O2	69.5 nM	48.4 nM	–
CC(C)C(=O)N[C@@H](Cc1ccc2c(c1)OCO2)[C@H](O)CN[C@H]1CC2(CCC2)Oc2ncc(CC(C)(C)C)cc21	812 nM	–	–
CC(C)(C)Cc1cnc2c(c1)[C@@H](NC[C@@H](O)[C@H](Cc1ccc3c(c1)OCO3)NC(=O)c1ccccc1F)CC1(CCC1)O2	1150 nM	76.6 nM	–
CC(C)(C)Cc1cnc2c(c1)[C@@H](NC[C@@H](O)[C@H](Cc1ccc3c(c1)OCO3)NC(=O)c1cccnc1F)CC1(CCC1)O2	64.3 nM	33.2 nM	–
CC(=O)N[C@@H](Cc1ccc(OC(F)F)c(OC(F)F)c1)[C@H](O)CN[C@H]1CC2(CCC2)Oc2ncc(CC(C)(C)C)cc21	238 nM	35.2 nM	–
CC(=O)N[C@@H](Cc1ccc2c(c1)OCO2)[C@H](O)CN[C@H]1CC2(CCC2)Oc2ncc(CC(C)(C)C)cc21	5.5 nM	8 nM	52%

Further lines, with some results ahead:

IC50 (Beta-secretase 1 [1])	IC50 (Beta-secretase 1 [2])	SMILES	Activity (Rattus norvegicus)
16.8 nM	5.4 nM	COCC(=O)N[C@@H](Cc1ccc2c(c1)OCO2)[C@H](O)CN[C@H]1CC2(CCC2)Oc2ncc(CC(C)(C)C)cc21	–
27.5 nM	20.4 nM	CC(C)(C)Cc1cnc2c(c1)[C@@H](NC[C@@H](O)[C@H](Cc1ccc3c(c1)OCO3)NC(=O)[C@@H]1CCCO1)CC1(CCC1)O2	–
55.5 nM	–	C[C@@H](F)C(=O)N[C@@H](Cc1ccc2c(c1)OCO2)[C@H](O)CN[C@H]1CC2(CCC2)Oc2ncc(CC(C)(C)C)cc21	–
9.3 nM	18.2 nM	COc1ccc(C[C@H](NC(C)=O)[C@H](O)CN[C@H]2CC3(CCC3)Oc3ncc(CC(C)(C)C)cc32)cc1OC	–
